Data as given in ChEMBL document CHEMBL2069261, “Click-based synthesis of triazolobithiazole ΔF508-CFTR correctors for cystic fibrosis” (Bioorg Med Chem, 2012).
The source made the active and inactive calls. The rule behind the calls is not given here.

What was measured:
[1] = target: Cystic fibrosis transmembrane conductance regulator (Homo sapiens, UniProt P13569, F508DEL); test: (§1) Corrector activity at human CFTR deltaF508 mutant expressed in FRT cells stimulated forskolin and potentiator genistein with assessed as iodide influx incubated for 24 hrs; type: cell-based
Sequence of Cystic fibrosis transmembrane conductance regulator (P13569 as listed by the source): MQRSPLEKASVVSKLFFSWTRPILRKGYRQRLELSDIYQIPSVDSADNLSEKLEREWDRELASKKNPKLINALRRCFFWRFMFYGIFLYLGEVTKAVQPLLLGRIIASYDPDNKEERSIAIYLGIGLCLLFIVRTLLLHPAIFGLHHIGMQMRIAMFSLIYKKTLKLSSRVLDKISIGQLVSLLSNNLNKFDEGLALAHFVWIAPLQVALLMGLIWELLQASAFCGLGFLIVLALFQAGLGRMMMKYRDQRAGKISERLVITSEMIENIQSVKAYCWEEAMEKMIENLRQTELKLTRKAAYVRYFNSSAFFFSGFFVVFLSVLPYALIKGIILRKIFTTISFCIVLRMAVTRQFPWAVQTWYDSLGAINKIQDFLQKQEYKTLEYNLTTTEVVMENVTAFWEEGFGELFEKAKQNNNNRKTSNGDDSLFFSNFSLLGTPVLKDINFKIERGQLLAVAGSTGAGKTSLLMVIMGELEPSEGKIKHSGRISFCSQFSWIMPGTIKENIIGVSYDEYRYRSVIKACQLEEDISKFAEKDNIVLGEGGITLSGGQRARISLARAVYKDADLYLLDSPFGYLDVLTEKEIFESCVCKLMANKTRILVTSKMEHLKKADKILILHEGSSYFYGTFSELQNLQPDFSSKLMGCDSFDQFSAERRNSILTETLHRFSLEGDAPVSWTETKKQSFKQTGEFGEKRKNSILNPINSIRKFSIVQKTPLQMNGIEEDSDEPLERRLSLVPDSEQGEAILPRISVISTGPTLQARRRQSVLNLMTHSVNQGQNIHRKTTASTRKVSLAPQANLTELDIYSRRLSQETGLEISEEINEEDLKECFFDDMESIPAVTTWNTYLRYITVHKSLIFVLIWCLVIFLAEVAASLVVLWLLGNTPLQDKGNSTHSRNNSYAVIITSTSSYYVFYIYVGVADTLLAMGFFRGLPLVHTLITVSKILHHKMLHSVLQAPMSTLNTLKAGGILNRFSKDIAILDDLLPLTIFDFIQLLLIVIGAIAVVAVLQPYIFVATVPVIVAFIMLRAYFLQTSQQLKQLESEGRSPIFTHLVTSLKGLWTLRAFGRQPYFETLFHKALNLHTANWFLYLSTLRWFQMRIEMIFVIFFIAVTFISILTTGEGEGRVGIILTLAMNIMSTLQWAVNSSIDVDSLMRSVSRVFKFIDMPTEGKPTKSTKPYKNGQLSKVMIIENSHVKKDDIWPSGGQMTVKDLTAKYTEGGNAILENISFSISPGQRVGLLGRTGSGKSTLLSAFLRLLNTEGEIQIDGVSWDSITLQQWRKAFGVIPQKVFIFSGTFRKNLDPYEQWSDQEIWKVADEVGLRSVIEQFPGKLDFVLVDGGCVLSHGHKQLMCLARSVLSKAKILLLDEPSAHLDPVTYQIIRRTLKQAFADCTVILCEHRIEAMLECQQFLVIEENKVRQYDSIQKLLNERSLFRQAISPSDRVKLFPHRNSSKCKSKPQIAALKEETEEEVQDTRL
Outline: (§2)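 Epithelial cells co-expressing ΔF508-CFTR and a fluorescent halide sensor were treated with compound for 24 h across a dose range. They were then stimulated with forskolin (cAMP agonist) plus genistein (potentiator), and I⁻ influx was read from the sensor. Vmax and EC50 were taken from the dose-response curves. n=4, with S.E. reported.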

[2] = Lipophilicity, log P of the compound; type: physicochemical; conditions: octanol/water
Outline: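 LogP was estimated from HPLC retention times. The capacity factor was calculated and correlated to logP values.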

[3] = tested on: Cystic fibrosis transmembrane conductance regulator (Homo sapiens), P13569 [F508del]; test: as §1; type: cell-based; outline: as §2
Sequence of Cystic fibrosis transmembrane conductance regulator (Homo sapiens), P13569 [F508del] (P13569 as listed by the source): as above

| EC50 [1] [nM] | logP ([2]; read-out: logP) | Activity [3] | logP [2] | Compound |
| --- | --- | --- | --- | --- |
| 1600 | 4.8 |  |  | COc1ccc(Cl)cc1Nc1nc(-c2sc(NC(=O)C(C)(C)C)nc2C)c(-n2cc(CO)nn2)s1 |
| 4600 | 4.8 |  |  | COC(=O)c1cn(-c2sc(Nc3cc(Cl)ccc3OC)nc2-c2sc(NC(=O)C(C)(C)C)nc2C)nn1 |
| 140 |  |  |  | COc1ccc(Cl)cc1Nc1nc(-c2sc(NC(=O)C(C)(C)C)nc2C)c(-n2cc(-c3ccccc3)nn2)s1 |
|  | 4.8 |  |  | COc1ccc(Cl)cc1Nc1nc(-c2sc(NC(=O)C(C)(C)C)nc2C)c(-n2cc(C(=O)O)nn2)s1 |

Continued, compound first:

| Compound | EC50 [1] [nM] | logP ([2]; read-out: logP) | Activity [3] | logP [2] |
| --- | --- | --- | --- | --- |
| CNc1nc(-c2sc(NC(=O)C(C)(C)C)nc2C)c(-n2cc(-c3ccccc3)nn2)s1 | 4900 |  |  |  |
| COc1ccc(Cl)cc1Nc1nc(-c2sc(NC(=O)c3ccccc3)nc2C)cs1 |  |  | Active | 5.96 |
| Cc1nc(NC(=O)C(C)(C)C)sc1-c1nc(N)sc1-n1cc(-c2ccccc2)nn1 | 1500 |  |  |  |
